{"data": "Published values pooled from the literature", "target": "Aurora kinase C (AURKC, Homo sapiens, UniProt Q9UQB9)", "One construct used (Q9UQB9 1-309)": "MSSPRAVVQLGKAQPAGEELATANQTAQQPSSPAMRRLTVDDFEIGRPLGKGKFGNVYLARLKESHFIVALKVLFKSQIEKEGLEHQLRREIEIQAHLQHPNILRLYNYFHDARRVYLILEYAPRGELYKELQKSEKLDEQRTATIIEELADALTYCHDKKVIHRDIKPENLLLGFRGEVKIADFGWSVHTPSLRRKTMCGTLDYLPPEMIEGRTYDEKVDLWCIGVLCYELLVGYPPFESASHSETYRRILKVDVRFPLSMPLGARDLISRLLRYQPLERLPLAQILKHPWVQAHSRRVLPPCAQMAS", "note": "Lines come from different studies, so protocols differ."}
{"Structure (SMILES)": "CNC(=O)Nc1ccc2c(c1)CC[C@@]21OC(=O)N(CC(=O)N(Cc2ccc(F)cc2)[C@@H](C)C(F)(F)F)C1=O", "read-out": "cell-free assay", "method": "competition with immobilised ligand", "concentration": "1 µM", "remaining binding [%]": 100}
{"Structure (SMILES)": "CN(C)c1nccc(-c2cnn3ncccc23)n1", "read-out": "binding", "concentration": "1 µM", "remaining binding [%]": 100}
{"Structure (SMILES)": "c1cncc(-c2cccc(Nc3nccc(NC4CCCCC4)n3)c2)c1", "read-out": "binding", "method": "competition with immobilised ligand", "concentration": "10 µM", "remaining binding [%]": 5.5}
{"Structure (SMILES)": "COc1ncc2cc3ccccc3nc2c1C#N", "read-out": "cell-free assay", "method": "competition with immobilised ligand", "concentration": "5 µM", "remaining binding [%]": 100}
{"Structure (SMILES)": "O=C(N1CCS(=O)(=O)CC1)N1C[C@H](c2ccc(OC(F)(F)F)cc2)C[C@H](c2nc(C3CC3)no2)C1", "read-out": "cell-free assay", "method": "competition with immobilised ligand", "concentration": "1 µM", "remaining binding [%]": 99}
{"Structure (SMILES)": "c1cnn2ncc(-c3ccnc(N4CCC45COC5)n3)c2c1", "read-out": "binding", "concentration": "1 µM", "remaining binding [%]": 96}
{"Structure (SMILES)": "O=C(c1ccc(Nc2ncc(Cl)c(-c3cc4ccccc4s3)n2)cc1)N1CCC(N2CCCC2)CC1", "read-out": "binding", "method": "competition with immobilised ligand", "concentration": "1 µM", "remaining binding [%]": 1.8}
{"Structure (SMILES)": "FC(F)(F)Oc1cccc(-c2cnc3ccc(-c4ccncc4)nn23)c1", "read-out": "cell-free assay", "method": "competition with immobilised ligand", "concentration": "5 µM", "remaining binding [%]": 78}
{"Structure (SMILES)": "COc1cccc(CNC(=O)c2nc3scc(COCc4ccc(C(=O)O)cc4)c3c(=O)[nH]2)c1", "read-out": "cell-free assay", "method": "competition with immobilised ligand", "concentration": "1 µM", "remaining binding [%]": 67.3}
{"Structure (SMILES)": "N[C@@H]1CCN(c2nccc(-c3cnn4ncccc34)n2)C1", "read-out": "binding", "concentration": "1 µM", "remaining binding [%]": 100}
{"Structure (SMILES)": "CO[C@H]1CC[C@H](CNc2ccc(S(=O)(=O)NC(=O)c3ccc(N4CCN(CC5=C(c6ccc(Cl)cc6)CC(C)(C)CC5)CC4)cc3Oc3cnc4[nH]ccc4c3)cc2[N+](=O)[O-])CC1", "read-out": "cell-free assay", "method": "competition with immobilised ligand", "concentration": "1 µM", "remaining binding [%]": 87}
{"Structure (SMILES)": "Cc1cnc(Nc2ccc(C(=O)N3CCC(N4CCCC4)CC3)cc2)nc1-c1cc2ccccc2s1", "read-out": "binding", "method": "competition with immobilised ligand", "concentration": "1 µM", "remaining binding [%]": 4.3}
{"Structure (SMILES)": "O=C(Nc1c[nH]nc1C(=O)NC1CCNCC1)c1cc(F)cc(F)c1", "read-out": "binding", "method": "competition with immobilised ligand", "concentration": "1 µM", "remaining binding [%]": 84}
{"Structure (SMILES)": "COc1ccc2c(c1)O[C@H](c1ccc(OC)c(OC)c1)C[C@@H]2NC(=O)C1(c2ccc3c(c2)OC(F)(F)O3)CC1", "read-out": "cell-free assay", "method": "competition with immobilised ligand", "concentration": "1 µM", "remaining binding [%]": 100}
{"Structure (SMILES)": "CN(CCCC(F)(F)F)c1nccc(-c2cnn3ncccc23)n1", "read-out": "binding", "concentration": "1 µM", "remaining binding [%]": 100}
{"Structure (SMILES)": "Cn1nc(C(F)(F)F)cc1-c1cnc(N2CCc3cc(S(=O)(=O)Nc4c(F)cc(Cl)cc4F)cc(N4CCCC4=O)c32)nc1", "read-out": "cell-free assay", "method": "competition with immobilised ligand", "concentration": "1 µM", "remaining binding [%]": 100}
{"Structure (SMILES)": "C[C@@H]1CCN(c2nccc(-c3cnn4ncccc34)n2)C1", "read-out": "binding", "concentration": "1 µM", "remaining binding [%]": 98}
{"Structure (SMILES)": "CC(=O)Nc1c(C(C)=O)c(=O)n(C)c2nc(-c3ccc(Cl)cc3Cl)c(-c3ccc(Cl)cc3)cc12", "read-out": "cell-free assay", "method": "competition with immobilised ligand", "concentration": "1 µM", "remaining binding [%]": 100}
{"Structure (SMILES)": "CN(c1nccc(-c2cnn3ncccc23)n1)C1CC1", "read-out": "binding", "concentration": "1 µM", "remaining binding [%]": 100}
{"Structure (SMILES)": "COc1cnc(Nc2cccc(S(N)(=O)=O)c2)nc1N1CCN(c2ccccc2)C(=O)C1", "read-out": "binding", "method": "competition with immobilised ligand", "concentration": "1 µM", "remaining binding [%]": 97}
{"Structure (SMILES)": "CC1CCCN1c1nccc(-c2cnn3ncccc23)n1 (stereo not shown)", "read-out": "binding", "concentration": "1 µM", "remaining binding [%]": 89}
{"Structure (SMILES)": "O=C(NCCCN1CCOCC1)c1ccc(Nc2ncc(Cl)c(-c3ccc(Cl)s3)n2)cc1", "read-out": "binding", "method": "competition with immobilised ligand", "concentration": "1 µM", "remaining binding [%]": 5.5}
